Results: ChEMBL document CHEMBL4028867, “Design, Synthesis, and Characterization of N-Oxide-Containing Heterocycles with in Vivo Sterilizing Antitubercular Activity” (J Med Chem, 2017)
Converted amounts (≈) assume the structure as drawn. The source made the active and inactive calls. The rule behind the calls is not given here.

Key:
[1] = tested on: Mycobacterium tuberculosis; test: Growth inhibition of Mycobacterium tuberculosis H37Rv exposed to plasma from BALB/c mouse treated with 300 mg/kg, po administered through microemulsion vehicle as single oral dose per gavage after 0.3 hrs by Resazurin microtiter assay; type: functional; conditions: read-out: GI
Procedure, shortened: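 The microemulsion was 10% cholesterol, 10% phosphatidylcholine/sodium oleate/polyoxyl 40 hydrogenated castor oil (3:6:8) and 80% phosphate buffer pH 7.4. Plasma taken at 0.3, 1, 2 or 4 h was tested by REMA for % Mtb growth inhibition, and plasma level was estimated against the in-vitro REMA MIC.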

[2] = tested on: Mycobacterium tuberculosis; test: Antitubercular activity against replicating stage Mycobacterium tuberculosis H37Rv ATCC 27294 after 7 days by Resazurin microtiter assay; type: functional; conditions: H37Rv ATCC 27294, 168 h
[3] = n-Octanol/water partition coefficient, log P of the compound by HPLC analysis; type: physicochemical
Procedure, shortened: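 Log P from n-octanol/water partition coefficient determined by HPLC method.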

[4] = tested on: Mycobacterium tuberculosis; test: Antitubercular activity against Mycobacterium tuberculosis H37Rv ATCC 27294 in presence of 10% fetal bovine serum; type: functional
Escherichia coli = test: Antimicrobial activity against Escherichia coli ATCC 25922 at 200 uM incubated for 16 hrs; type: functional
[5] = tested on: Mycobacterium tuberculosis; test: Antitubercular activity against Mycobacterium tuberculosis H37Rv ATCC 27294 infected in mouse J774A.1 cells at 1.46 to 23.86 ug/ml after 3 days relative to control; type: functional
[6] = Fraction unbound in human plasma at 5 uM by LC-MS/MS analysis; type: ADME, cell-free
[7] = Apparent permeability from apical to basolateral side in human Caco2 cells by LC-MS/MS analysis; type: ADME, cell-based; conditions: caco-2
Procedure, shortened: (§1)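 Caco-2 monolayer permeability measured in both directions (apical-to-basolateral and basolateral-to-apical); result given as apparent permeability coefficient Papp in cm/s.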

[8] = Apparent permeability from basolateral to apical side in human Caco2 cells by LC-MS/MS analysis; type: ADME, cell-based; conditions: caco-2; procedure, shortened: as §1
Mus musculus [9] = test: Genotoxicity in Swiss mouse assessed as incidence of micronucleated peripheral blood reticulocytes at 50 to 500 mg/kg dosed via gavage by micronucleus assay; type: toxicity, organism-based; conditions: in vivo, po
Mus musculus [10] = test: Toxicity in BALB/c mouse assessed as behavioral parameter changes (hippocratic screening) at 200 mg/kg, po qd administered via gavage after 10 days; type: organism-based; conditions: in vivo, 240 h
Procedure, shortened: (§2)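 Mice given one daily oral gavage dose of 200 mg/kg body weight for 10 days with daily behavioural monitoring (hippocratic screening); heart, lung, spleen, kidney and liver weights compared with controls by ANOVA and Dunnett's test, p < 0.05.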

Mus musculus [11] = test: Toxicity in BALB/c mouse assessed as change in heart weight at 200 mg/kg, po qd administered via gavage after 10 days; type: organism-based; conditions: in vivo, 240 h; procedure, shortened: as §2
Mus musculus [12] = test: Toxicity in BALB/c mouse assessed as change in spleen weight at 200 mg/kg, po qd administered via gavage after 10 days; type: organism-based; conditions: in vivo, 240 h; procedure, shortened: as §2
Mus musculus [13] = test: Toxicity in BALB/c mouse assessed as change in kidney weight at 200 mg/kg, po qd administered via gavage after 10 days; type: organism-based; conditions: in vivo, 240 h; procedure, shortened: as §2
Mus musculus [14] = test: Toxicity in BALB/c mouse assessed as change in liver weight at 200 mg/kg, po qd administered via gavage after 10 days; type: organism-based; conditions: in vivo, 240 h; procedure, shortened: as §2
Mus musculus [15] = test: Hepatotoxicity in BALB/c mouse assessed as change in alanine aminotransferase level in plasma at 200 mg/kg, po qd administered via gavage after 10 days; type: toxicity, organism-based; conditions: in vivo, 240 h
Mus musculus [16] = test: Hepatotoxicity in BALB/c mouse assessed as change in aspartate aminotransferase level in plasma at 200 mg/kg, po qd administered via gavage after 10 days; type: toxicity, organism-based; conditions: in vivo, 240 h
Mus musculus [17] = test: Nephrotoxicity in BALB/c mouse assessed as change in urea level in blood at 200 mg/kg, po qd administered via gavage after 10 days; type: toxicity, organism-based; conditions: in vivo, 240 h
Mus musculus [18] = test: Hepatotoxicity in BALB/c mouse assessed as change in liver morphology at 200 mg/kg, po qd administered via gavage after 10 days by hematoxylin and eosin staining based analysis; type: toxicity, organism-based; conditions: in vivo, 240 h
Procedure, shortened: (§3)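 BALB/c mice dosed orally by gavage once daily at 200 mg/kg; liver and kidney sections stained with H&E and examined for tissue morphology.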

Mus musculus [19] = test: Nephrotoxicity in BALB/c mouse assessed as change in kidney morphology at 200 mg/kg, po qd administered via gavage after 10 days by hematoxylin and eosin staining based analysis; type: toxicity, organism-based; conditions: in vivo, 240 h; procedure, shortened: as §3
[20] = tested on: Mycobacterium tuberculosis; test: Down-regulation of HSP gene in Mycobacterium tuberculosis H37Rv at 2 times MIC90 after 4 hrs by microarray analysis; type: functional
[21] = tested on: Mycobacterium tuberculosis; test: Downregulation of hspR gene in Mycobacterium tuberculosis H37Rv at 2 times MIC90 after 4 hrs by microarray analysis; type: functional
[22] = Chemical stability in PBS at pH 5.5 assessed as drug degradation after 10 hrs by HPLC-UV analysis; type: physicochemical; conditions: read-out: Drug degradation
[23] = Stability of the compound in PBS assessed as parent compound remaining at pH 5.5 after 24 hrs by HPLC-UV analysis; type: physicochemical; conditions: read-out: Stability
[24] = Stability of the compound in PBS assessed as parent compound remaining at pH 7.4 after 24 hrs by HPLC-UV analysis; type: physicochemical; conditions: read-out: Stability
[25] = tested on: Mycobacterium tuberculosis; test: Up-regulation of heat shock protein genes in Mycobacterium tuberculosis H37Rv at 2 times MIC after 4 hrs by microarray analysis; type: functional
[26] = tested on: Mycobacterium tuberculosis; test: Upregulation of ribosomal protein gene in Mycobacterium tuberculosis H37Rv at 2 times MIC90 after 4 hrs by microarray analysis; type: functional
[27] = Chemical stability in PBS at pH 7.4 assessed as drug degradation after 10 hrs by HPLC-UV analysis; type: physicochemical; conditions: read-out: Drug degradation
[28] = tested on: Mycobacterium tuberculosis; test: Up-regulation of ATP synthase sub-units genes in Mycobacterium tuberculosis H37Rv at 2 times MIC90 after 4 hrs by microarray analysis; type: functional
[29] = tested on: Mycobacterium tuberculosis; test: Up-regulation of […] gene EF-G in Mycobacterium tuberculosis H37Rv at 2 times MIC90 after 4 hrs by microarray analysis; type: functional
[30] = tested on: Mycobacterium tuberculosis; test: Up-regulation of […] gene EF-Tu in Mycobacterium tuberculosis H37Rv at 2 times MIC90 after 4 hrs by microarray analysis; type: functional

SMILES: O=C(N/N=C/c1ccc2no[n+]([O-])c2c1)c1ccncc1
- inhibition in vivo at 300 mg/kg [1]: 65.7%
- MIC90 [2]: 1.1 to 5.84 µM (≈ 0.312 to 1.65 µg/mL)
- logP [3]: 1.5
- MIC90 [4]: 11.8 µM
- Activity (Escherichia coli): inactive
- inhibition (INH) [5]: 90%
- fraction unbound at 5 µM [6]: 0.465
- Papp [7]: 5.67 ×10⁻⁶ cm/s
- Papp [8]: 3.9 ×10⁻⁶ cm/s
- Activity (Mus musculus [9]): Non-Toxic
- Activity (Mus musculus [10]): Non-Toxic
- Activity (Mus musculus [11]): Non-Toxic
- Activity (Mus musculus [12]): Non-Toxic
- Activity (Mus musculus [13]): Non-Toxic
- Activity (Mus musculus [14]): Non-Toxic
- Activity (Mus musculus [15]): Non-Toxic
- Activity (Mus musculus [16]): Non-Toxic
- Activity (Mus musculus [17]): Toxic
- Activity (Mus musculus [18]): Non-Toxic
- Activity (Mus musculus [19]): Non-Toxic
- Activity [20]: Active
- Activity [21]: Active
- degraded at 10 h [22]: 20%
- remaining at 24 h [23]: 67%
- remaining at 24 h [24]: 75%
- Activity [25]: inactive
- Activity [26]: Active
- degraded at 10 h [27]: 20%
- Activity [28]: Active
- Activity [29]: Active
- Activity [30]: Active
